Scp1 inh: inhibitors of human Scp-1 phosphatase; inhibition, % at 20 µM; Q9GZU7; hit rate 0.88% among 340,000; Recombinant Scp1, phosphopeptide, malachite green phosphate absorbance;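 active = inhibition above about 50% at 20 µM, limit read from the data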;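 also: plate controls were DMSO wells with enzyme for no effect and wells lacking enzyme for full effect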
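Test system: SCP-1 phosphatase catalytic domain, residues 76-261; measured by: colorimetric phosphate reagent with accelerator and stabiliser, absorbance at 630 nm; timing: enzyme reaction 45 min at room temperature, colour 5 min, stabilisation 30 min; also added: Phosphorylated 17-residue peptide substrate; compound dosing: one concentration, 20 µM, with 1.0% DMSO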
Rpn11 inh: Rpn11 (human) deubiquitinase inhibition. O00487. human 26S proteasome, Ub4-pepOG fluorescence polarization; 20S core pre-blocked with epoxomicin. inhibition, % at 20 µM. hit rate 0.59% among 360,000;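 active = inhibition at 20 µM, scaled to each plate's controls, above about 33%, limit read from the data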
Target sequence (O00487 whole entry, looked up): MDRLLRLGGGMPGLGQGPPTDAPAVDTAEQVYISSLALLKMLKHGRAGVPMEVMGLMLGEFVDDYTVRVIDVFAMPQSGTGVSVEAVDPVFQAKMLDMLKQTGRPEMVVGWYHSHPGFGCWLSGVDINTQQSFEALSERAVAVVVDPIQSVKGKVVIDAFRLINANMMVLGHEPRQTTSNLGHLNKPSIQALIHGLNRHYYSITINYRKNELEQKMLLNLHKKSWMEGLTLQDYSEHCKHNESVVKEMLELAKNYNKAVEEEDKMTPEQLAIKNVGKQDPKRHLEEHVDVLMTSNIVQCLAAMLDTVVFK
STEP block: blocks human striatal-enriched tyrosine phosphatase; P54829; recombinant STEP, OMFP fluorogenic substrate, fluorescence; inhibition, % at 20 µM; hit rate 0.25% among 360,000;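 active = inhibition at 20 µM, scaled per plate between control wells, above about 37%, limit read from the data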;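 also: 0% = DMSO with enzyme and substrate and 100% = substrate only without enzyme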
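medium = Bis-Tris buffer pH 6.0, 2.5 mM DTT, 0.005% Tween 20 | test system = STEP (striatal-enriched tyrosine phosphatase) enzyme, cell-free | measure = normalized % inhibition | compound dosing = 20 µM, 1% DMSO | also added = 25 µM OMFP | schedule = reaction 20 min, ambient temperature | measured by = fluorescence read at 480 nm ex / 540 nm em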
DNMT1 inh: DNMT1 (human) enzyme inhibition. DNMT1 molecular beacon, Hinp1I cleavage, fluorescence. inhibition (reported as % activation of signal), % at 10 µM. hit rate 0.83% among 360,000. AID 588458; in the data active = inhibition above about 50%
LMPTP inh: blocks human LMPTP phosphatase | inhibition, % at 20 µM | P24666 | AID 651560 | recombinant LMPTP-A, OMFP fluorogenic substrate, fluorescence intensity | hit rate 0.22% among 360,000;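 active = compounds that cut the enzyme signal by at least half of the control window in the single-dose screen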;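 also: plate controls were DMSO wells with enzyme plus substrate for no effect and substrate without enzyme for full effect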
Target sequence (P24666 whole entry, looked up): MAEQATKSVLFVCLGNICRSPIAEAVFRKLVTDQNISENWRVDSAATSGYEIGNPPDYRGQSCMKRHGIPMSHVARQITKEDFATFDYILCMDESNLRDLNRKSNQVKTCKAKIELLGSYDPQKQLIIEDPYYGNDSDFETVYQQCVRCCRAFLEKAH
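Assay system: LMPTP-A, protein tyrosine phosphatase of low molecular weight / Medium: pH 6.0 Bis-Tris buffer with DTT and Triton X-100 / Schedule: 50 min enzyme reaction at room temperature, protected from light / Measured by: endpoint fluorescence intensity from OMFP dephosphorylation / Read-out basis: % inhibition relative to no-enzyme and uninhibited control wells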
SUMO1-SIM PPI: alters human SUMO1 binding to SIM partners; inhibition, % at 20 µM; hit rate 0.33% among 360,000; SUMO1 binding to a labelled peptide, TR-FRET, 1 h; P63165; in the data active = inhibition above about 37%
Target sequence (P63165 whole entry, looked up): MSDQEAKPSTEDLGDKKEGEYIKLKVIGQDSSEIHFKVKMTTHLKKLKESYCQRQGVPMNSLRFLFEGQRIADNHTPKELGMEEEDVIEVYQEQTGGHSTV
Scp-1 conf: Scp-1 (human) inhibition, single-dose confirmed; shares compounds with Scp1 inh; recombinant SCP-1 catalytic domain, phosphate release, malachite green absorbance; inhibition, % at 20 µM; hit rate 61% among 2,500; AID 540281;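 also: plate controls were DMSO with enzyme for no effect and buffer wells lacking enzyme for full effect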
Scp-1 MG ctr: interferes with malachite green readout, flagging false Scp-1 hits. shares compounds with Scp1 inh. apparent inhibition (interference), % at 20 µM. Colorimetric interference counterscreen, malachite green absorbance 630 nm. AID 540313. 2,500 tested, under 10 active;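 also: compounds added after enzyme reaction finished so only phosphate colour detection is probed; plate controls were DMSO wells with completed Scp-1 reaction for no effect and substrate wells lacking enzyme for full effect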
Scp1 DSF: Scp-1 (human) binding by thermal shift. shares compounds with Scp1 inh. hit rate 25% among 1,500. thermal shift relative to vanadate control, % at 40 µM. Recombinant SCP1, Sypro Orange thermal shift Tm. AID 540329;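 active = substances whose mean melting-temperature shift, as a percentage of the reference inhibitor's shift, reaches about 5.3%, limit read from the data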;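 also: 0% = Tm of DMSO wells and 100% = Tm with sodium orthovanadate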
* = called active by the depositor; . = not tested or not shown. Hits are enriched below; roughly 2.3% of the tested compounds scored in any of these assays.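 The calls were made as follows, unless noted: active = inhibition of at least 30% at 20 µM; inactive = the rest.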

SMILES	Scp1 inh	Rpn11 inh	STEP block	DNMT1 inh	LMPTP inh	SUMO1-SIM PPI	Scp-1 conf	Scp-1 MG ctr	Scp1 DSF
CCCCn1c(-c2ccco2)nc2oc3ccccc3c(=O)c2c1=O	62.0*	-9.9	-3.7	0.4	0.3	-22.8	0.5	-10.7	.
CCCCNC(=O)c1ccc2nc(-c3ccco3)c(-c3ccco3)nc2c1	53.0*	-39.9	3.2	81.1*	47.6	40.0*	51.3*	-5.7	12.7*
C/C(=N\Nc1nc(Cl)c(Cl)cc1Cl)c1ccc(S(=O)(=O)NCc2ccco2)cc1	-4.8	0.4	-1.7	-14.4	1.3	1.5	.	.	.
Cc1ccn2cc(CCNC(=O)C3CC=CCC3C(=O)O)nc2c1 (stereo unspecified)	55.0*	-5.9	-2.3	-1.4	-4.8	-3.6	-6.2	-4.6	.
Cc1ccc(C)c(NC(=O)CN(C)C(C)C(=O)N2CC(C)CC(C)C2)c1 (stereo unspecified)	1.2	-4.5	-1.6	2.3	-0.4	-0.3	.	.	.
Cc1ccc(C(=O)O)cc1NC(=O)c1ccc2c(c1)C(=O)N(c1ccc([N+](=O)[O-])cc1)C2=O	67.5*	4.2	15.2	1.6	7.0	-20.4	62.3*	-3.8	4.4
COc1ccc(OC)c2c1C(=O)c1ccccc1C2=O	-0.7	.	.	.	.	.	.	.	.
O=C1NC2(CCCCCC2)C(=O)N1Cc1ccccc1Cl	-4.5	-9.0	-0.3	0.9	0.1	5.4	.	.	.
C=CCNC(=O)c1ccc(C2SCC(=O)N2Cc2ccco2)cc1 (stereo unspecified)	68.8*	7.5	1.1	0.1	2.7	-0.6	52.8*	-20.3	-2.9
C[C@H](CO)N1C[C@H](C)[C@@H](CN(C)C(=O)Nc2ccccc2)Oc2ccc(NC(=O)c3ccncc3)cc2C1=O	75.3*	-2.4	1.3	10.9	0.2	-3.0	17.7	-15.3	.
Cc1ccc(NC(=O)/C=C/c2ccco2)nc1	62.9*	-8.8	-3.0	11.4	0.4	-10.5	33.6*	-15.1	-5.2
Cc1noc(C)c1C(=O)OCC(=O)Nc1cccc(F)c1	.	-6.5	-1.4	3.0	-1.4	-5.4	.	.	.
COc1cc2c(cc1NC(=O)CSc1nc3ccccc3[nH]1)oc1ccccc12	72.5*	-2.8	23.9	30.6	9.0	2.7	41.5*	1.2	-17.9
O=C1CCC(CCC(=O)N2CCCC(C(=O)c3cccc(C(F)(F)F)c3)C2)=NN1 (stereo unspecified)	-8.0	-2.7	0.6	-13.9	0.2	2.7	-9.3	-3.5	.
CCNC(=O)C/C(C)=N/NC(=O)C(=O)Nc1ccc(CC)cc1	-5.5	-2.4	3.9	-1.7	-1.1	2.7	.	.	.
O=C(COC(=O)c1ccc(Cl)c(S(=O)(=O)N2CCCCC2)c1)NCc1ccco1	71.2*	-4.4	-3.0	10.6	1.4	7.8	44.6*	-22.2	-10.3
CCCCOC(=O)Cn1c(=O)oc2ccc(C)cc21	-8.4	2.9	-1.5	0.1	-1.8	-0.6	.	.	.
CN(CC(=O)Nc1c(Cl)cccc1Cl)C(=O)c1ccc2nc[nH]c2c1	25.7	0.0	0.4	0.8	0.8	13.8	.	.	.
Cc1ccc(CN2CCSCC2)cc1	-2.0	-5.5	-3.8	17.6	-0.8	2.2	.	.	.
COc1ccccc1NC(=O)c1nn(-c2ccc(Cl)cc2)ccc1=O	97.5*	-3.3	-0.8	26.3	4.3	-3.9	75.8*	-15.6	-15.6
Cc1cc2c(NC(=O)CC(C)(C)CC(=O)O)cccc2nn1	52.0*	-12.8	3.5	-15.5	1.4	-0.9	-8.1	-10.7	.
N#C/C(=C(/O)c1ccc2c(c1)OCO2)c1nc2cc(C(F)(F)F)ccc2s1	-7.0	16.6	0.0	-9.9	-0.7	8.2	.	.	.
CCc1ccc(NC(=O)C(=O)N/N=C(\C)CC(=O)NCc2ccc(Cl)cc2)cc1	79.5*	-3.1	-2.3	17.3	-0.4	-1.3	-2.7	-10.1	.
CC1NC(=O)NC1CCCCCC(=O)Nc1ccc(F)c(Cl)c1 (stereo unspecified)	-0.4	5.1	1.3	-3.4	-1.4	0.4	0.1	-6.8	.
Cc1ccc(C(=O)C(c2ccccc2)N2Cc3ccccc3C2=N)cc1 (stereo unspecified)	10.7	9.6	0.4	-5.4	13.2	-0.8	.	.	.
SMILES	Scp1 inh	Rpn11 inh	STEP block	DNMT1 inh	LMPTP inh	SUMO1-SIM PPI	Scp-1 conf	Scp-1 MG ctr	Scp1 DSF
Clc1nc(Cl)nc(-c2cn(-c3ccccc3)c3ccccc23)n1	90.9*	.	.	.	.	.	71.5*	-15.1	-24.7
Cc1ccc[n+](CC(=O)Nc2cc(C(F)(F)F)ccc2N2CCOCC2)c1	55.4*	5.4	-3.9	2.4	-1.6	-2.4	-18.4	-18.6	.
Cc1ccccc1NC(=O)CN1C(=O)S/C(=C\c2ccc(-c3cc(C(=O)O)ccc3C)o2)C1=O	97.8*	4.9	5.9	30.4	47.5	11.2	68.9*	-15.8	-483.5
O=C(Nc1nc2ccc(F)cc2s1)c1cccc(S(=O)(=O)N2CCc3ccccc32)c1	-11.7	6.0	-0.8	-8.3	2.8	1.5	.	.	.
O=C(COc1cc(F)ccc1[N+](=O)[O-])NCCCc1ccccc1	-8.0	6.3	-1.1	-1.0	-0.6	-11.7	.	.	.
Cc1ccc2c(c1)C1OCCC1C1N2C(=O)C2C(C(=O)O)C3C=CC21O3 (stereo unspecified)	76.7*	-7.6	2.0	20.4	-0.2	1.7	34.2*	-17.0	3.9
Fc1cccc(NCCc2c[nH]c3ccccc23)n1	3.6	2.5	-0.6	-4.5	1.0	4.5	.	.	.
CC(=O)c1ccc(NC(=O)C2CCN(S(=O)(=O)c3cccc4cccnc34)CC2)cc1	63.4*	-4.7	3.2	4.4	0.1	0.0	-16.9	-15.6	.
CC(C)NC(=NCc1ccc(Cl)cc1Cl)Nc1ccccc1	-7.3	0.5	-2.5	2.0	7.8	2.4	.	.	.
C[C@H](CO)N1C[C@H](C)[C@@H](CN(C)Cc2ccccc2)Oc2c(NS(=O)(=O)c3cn(C)cn3)cccc2C1=O	68.9*	4.0	1.6	-1.9	-0.8	-4.5	-4.1	-12.9	.
COc1ccccc1N1CCN(C2CCCN(C(=O)Cn3cccn3)C2)CC1 (stereo unspecified)	-4.5	0.0	-0.1	0.3	-1.3	-4.8	.	.	.
CCOc1cc(S(=O)(=O)Nc2cc(C)cc(C)c2)ccc1Cl	66.3*	3.3	1.7	-13.8	3.0	0.7	-21.9	-16.1	.
C[C@H](CO)N1C[C@H](C)[C@@H](CN(C)CC2CCCCC2)Oc2c(NS(=O)(=O)c3cn(C)cn3)cccc2C1=O	59.4*	-3.1	-2.0	2.4	-1.8	16.4	7.5	-3.8	.

Assay outcomes (PubChem)
